Screening results (PubChem BioAssay)
Runt-CBFb FRET: inhibitors of RUNX1 Runt–CBFb binding, primary screen, biochemical, FRET, Cerulean-Runt, Venus-CBFb, uHTS; Cerulean-Runt/Venus-CBFb FRET ratio 530/480, 1 h; inhibition, % at 20 µM; 0.46% of 220,000 active; AID 1496, 2009;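 active = inhibition over about 50% at 20 µM in the single-dose screen, limit read from the data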;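 also: 0% = DMSO wells and 100% = excess unlabeled CBFb competitor control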
Target sequence (Q01196 whole entry, looked up): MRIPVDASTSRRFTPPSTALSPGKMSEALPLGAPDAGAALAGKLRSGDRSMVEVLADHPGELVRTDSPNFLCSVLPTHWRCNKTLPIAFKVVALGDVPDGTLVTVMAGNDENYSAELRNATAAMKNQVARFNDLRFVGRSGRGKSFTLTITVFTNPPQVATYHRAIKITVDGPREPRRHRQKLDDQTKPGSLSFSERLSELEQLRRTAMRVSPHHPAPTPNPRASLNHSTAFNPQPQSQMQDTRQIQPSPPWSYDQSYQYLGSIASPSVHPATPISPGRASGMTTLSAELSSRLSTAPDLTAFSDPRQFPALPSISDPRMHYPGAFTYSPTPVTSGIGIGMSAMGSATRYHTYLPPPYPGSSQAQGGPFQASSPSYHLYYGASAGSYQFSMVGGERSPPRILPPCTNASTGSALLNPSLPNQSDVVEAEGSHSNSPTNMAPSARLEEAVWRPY
Target sequence (Q13951 whole entry, looked up): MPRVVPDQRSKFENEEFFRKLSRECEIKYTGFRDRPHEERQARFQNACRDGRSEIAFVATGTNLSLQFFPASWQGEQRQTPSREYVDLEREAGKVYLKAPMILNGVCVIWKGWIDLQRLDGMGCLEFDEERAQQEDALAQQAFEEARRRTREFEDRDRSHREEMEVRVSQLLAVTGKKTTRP
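System: Cerulean-labeled Runt domain protein | Quantity: 100 nM of each labeled protein | Schedule: 1 h compound exposure, room temperature | Detection: Fluorescence energy transfer, 422 nm excitation, 530/480 nm emission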
Runt-SMMHC FRET: inhibitors of RUNX1 Runt–CBFb-SMMHC binding, primary screen, biochemical, FRET, Cerulean-Runt, Venus-CBFb-SMMHC, uHTS; inhibition, % at 20 µM; 0.74% of 220,000 active; Runt-related transcription factor 1 (Homo sapiens) + Core-binding factor subunit beta …; Cerulean-Runt/Venus-CBFb-SMMHC FRET ratio 530/480, 1 h; AID 1434, 2008;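 active = mean inhibition across duplicate retests at 20 µM reaching about 50%, limit read from the data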;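 also: 0% = DMSO wells and 100% = wells with excess untagged CBFb-SMMHC; inhibitors lower the FRET ratio by blocking Runt binding to CBFb-SMMHC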
LANA-H2A inh: blockers of LANA interaction with H2A/H2B – biochemical, FP readout, HTS, primary screen | cell-free LANA-H2A/H2B peptide, fluorescence polarization | 0.6% of 320,000 active | inhibition, % (no concentration beside the values); in the data active = inhibition mostly above about 10%, no sharp cut-off; inactive = mostly below about 6.7%
RanGTP-Impb inh: inhibitors of RanGTP-importin-beta interaction, primary screen, biochemical, FRET, CFP-Ran, YFP-importin-beta, homogeneous; Ran GTPase (GTP-bound) - importin-beta complex; cell-free CFP-Ran/YFP-importin-beta FRET ratio; inhibition, % (test concentration not listed); 1.1% of 300,000 active; AID 2216, 2009;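 active = more than half of the replicate wells show a fall in the fluorescence ratio signal beyond about 16%, limit read from the data, passing the limit was not always enough; inconclusive = exactly half of the replicate wells pass the set limit; inactive = fewer than half of replicates pass the limit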;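 also: 0% = DMSO wells and 100% = Ran loaded with GDP instead of GTP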
HDAC3 inhib: HDAC3 deacetylase inhibitors, primary screen, biochemical, fluorescence, cell-free homogeneous. Histone deacetylase 3 (Homo sapiens), O15379. recombinant HDAC3, fluorogenic peptide/trypsin coupled. inhibition, % at 8.3 µM. 0.15% of 320,000 active; in the data active = inhibition above about 26%, passing the limit was not always enough; inconclusive = no clear call, values can overlap the other calls
CaV13 FRET inh: Primary screen for inhibitors of IQ motif and Ca2+-dependent inactivation inhibitor domain binding in CACNA1D, Förster resonance energy transfer in living cells, …; HEK cells, CFP/YFP FRET ICDI-IQ, plate reader, 10 min; percent FRET-ratio fall versus neutral wells; inhibition, % at 12.3 µM; 0.098% of 340,000 active;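 active = mean replicate inhibition of at least 30% and at least 1% of replicates passing that level; inconclusive = only one of the two criteria is met; inactive = neither criterion is met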;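 also: 0% = median of the neutral control wells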
Starred values were filed as active, the others as inactive; ? = inconclusive; · = not tested or not shown; + = active, no number. Sampled rows, rich in hits. Any-hit rate of the full collection: about 1.9%.

SMILES | Runt-CBFb FRET | Runt-SMMHC FRET | LANA-H2A inh | RanGTP-Impb inh | HDAC3 inhib | CaV13 FRET inh
COc1cccc2sc3ccc(C#CC4(O)CCCCC4)cc3c(=O)c12 | · | · | 4 | 49* | 3 | -6
CCOc1ccc(C(=O)NCC2CCCO2)cc1OCC (stereo not given) | 4 | -1 | 1 | -3 | -2 | -5
N#C/C(=C(/O)COC(=O)c1ccc(Cl)c(S(=O)(=O)N2CCOCC2)c1)c1nc2ccccc2[nH]1 | 3 | 6 | -5 | 3 | 1 | -3
CCN(CC)S(=O)(=O)c1ccc(C)c(NC(=O)CSc2nc3ccc(C)cc3[nH]2)c1 | -3 | -39 | -6 | -5 | 4 | -17
Cc1nnc(SCC(=O)c2cc(C)n(-c3ccc4c(c3)OCO4)c2C)s1 | 1 | -2 | 27* | 5 | 8 | -5
COC(=O)c1cc(CSc2nc3ccc(C)cc3[nH]2)oc1C | -1 | 2 | 8 | -3 | 2 | ·
CC(=O)c1ccc(NC(=S)Nc2ccc(Br)c(Cl)c2)cc1 | -1 | 2 | 36* | -2 | 14 | -7
CCCCN1C(=O)C2(OCCCO2)c2cccc(C)c21 | · | · | 18* | 2 | 5 | -20
COc1ccc(Cl)cc1C(=O)OCC(=O)NC(=O)c1cccn1C | 0 | 1 | 0 | -1 | -4 | -5
COc1ccc(-c2cc(C(=O)NCC3CCCO3)c3ccccc3n2)cc1 (stereo not given) | 0 | 1 | 0 | -3 | -10 | -5
O=C(CN1CCN(Cc2ccccc2)CC1)N/N=C\C=C/c1ccco1 | -3 | -120 | 12* | -5 | 10 | -4
NC(=O)C1CCN(C(=O)C2CCN(C(=O)Nc3ccccc3)CC2)CC1 | · | · | · | · | · | -6
CCCCN(CCCNC(=O)C1CCN(S(=O)(=O)CC)CC1)c1ccccc1 | 2 | 7 | -1 | 22* | 4 | -2
COC(=O)c1cc(NC(=O)c2cccs2)ccc1N1CCOCC1 | · | · | -2 | 1 | 5 | -5
Cc1ccc(-c2ccc(NC(=O)C3C4C=CC(C4)C3C(=O)O)cc2)o1 (stereo not given) | 8 | 5 | -8 | 30* | 2 | -3
O=C(c1ccccn1)N1CCCC(N2CCN(c3ccc(F)cc3)CC2)C1 (stereo not given) | · | · | 6 | -3 | 3 | -2
CN1CCc2c(sc(N)c2C(=O)O)C1 | 75* | 144* | -1 | 50* | -4 | -4
Cn1c(=O)c2cc(S(=O)(=O)NCCC(=O)NCc3ccccc3Cl)ccc2n(C)c1=O | 138* | -2 | -1 | -2 | -4 | -10
O=C(CNS(=O)(=O)c1ccccc1)OCC(=O)c1ccc(Br)cc1 | · | · | -1 | 1 | 5 | -2
O=C(NCc1ccccc1)c1ccc(Br)cc1 | -2 | -3 | 4 | -5 | 1 | -5
COc1cc(/C=N/O)c(Br)cc1OCC(=O)Nc1ccccc1C | -1 | -4 | 17* | 2 | -7 | -5
O=C1CCc2cc(S(=O)(=O)NC(Cc3ccccc3)C(=O)NCCC3=CCCCC3)ccc2N1 (stereo not given) | 0 | 4 | -1 | 0 | 8 | 66*
CC(NCC(=O)Nc1ccccc1C(=O)NC1CC1)c1ccc(S(N)(=O)=O)cc1 (stereo not given) | · | · | + | · | -1 | -7
CCOc1ccc(S(=O)(=O)N2CCOCC2)cc1NC(=O)CN1C(=O)NC(C)(c2ccc(C)cc2)C1=O (stereo not given) | · | · | · | · | · | -4
CCN(CC)CCNC(=O)c1ccc(NC(=O)C2CC(=O)N(c3ccc4c(c3)OCCO4)C2)cc1 (stereo not given) | · | · | 61* | 0 | -1 | ·
SMILES | Runt-CBFb FRET | Runt-SMMHC FRET | LANA-H2A inh | RanGTP-Impb inh | HDAC3 inhib | CaV13 FRET inh
COc1cc(C2C(C#N)=C(N)Oc3cc(O)ccc32)cc(OC)c1OC (stereo not given) | 12 | -19 | 1 | 69* | -4 | 5
Cc1c(Cc2ccccc2)sc(/N=C/c2ccc3ccccc3c2)c1C(N)=O | 1 | -5 | + | · | -2 | ·
O=C(CN1C(=O)COc2ccccc21)NCc1ccc(C(=O)O)cc1 | -1 | -8 | 2 | -3 | 1 | -4
Cc1[nH]c2ccccc2c1/C=C/c1nc2ccccc2c(=O)[nH]1 | 18 | 39 | -1 | 34* | 5 | -2
COc1ccc(-c2ncc(CN3CCC(CO)(Cc4cccc(OC)c4)CC3)cn2)cc1 | 8 | 26 | 1 | 82* | -2 | -1
CN1CCN(CC(=O)Nc2ccccc2C(F)(F)F)CC1 | · | · | 3 | -1 | -4 | -4
CCNC(=O)c1cc2c(=O)n3cccc(C)c3nc2n(Cc2ccc(C)cc2)c1=N | 11 | 41 | 11 | + | -202 | 55*
CCCCCNc1nc2sc3c(c2c(=O)n1-c1cccc(Cl)c1)CCN(C)C3 | 44 | 103* | -2 | 44* | -5 | -3
Cc1cc(=O)oc2c(O)c(O)ccc12 | · | · | · | · | · | -5
N/C(=N\OC(=O)c1cccc2ccccc12)c1ccccn1 | -2 | -2 | 41* | -1 | -4 | -5
Cc1cc(-c2csc(N)n2)c(C)n1CCc1ccccc1 | 8 | -12 | 8 | 1 | -11 | -10
COc1ccc(NC(=O)C2c3cc(OC)c(OC)cc3C(=O)N(C)C2c2cccnc2)cc1OC (stereo not given) | 1 | -1 | 4 | 3 | 3 | -5
CCCNC(=O)c1c(N)n(-c2ccc3c(c2)OCO3)c2nc3ccccc3nc12 | 5 | 6 | 0 | 3 | 2 | -3
CCCCNC(=O)N1CCN(c2ccnc3cc(Cl)ccc23)CC1 | · | · | 2 | 5 | 1 | ·
Cc1ccc(NC(=O)COC(=O)Cn2c(C)csc2=O)cc1S(=O)(=O)N1CCOCC1 | · | · | · | · | · | -4
CC(C)CNc1nc(Oc2ccc(=O)[nH]n2)nc(N(C)C)n1 | 2 | 0 | -3 | ? | 2 | -6
COc1cc(C2NC(=O)NC(C)=C2C(C)=O)cc(OC)c1OC (stereo not given) | 4 | -1 | -1 | -1 | -4 | -1
